Data reported in ChEMBL document CHEMBL5104201, “Prodrugs of a 1-Hydroxy-2-oxopiperidin-3-yl Phosphonate Enolase Inhibitor for the Treatment of ENO1-Deleted Cancers” (J Med Chem, 2022).

Tests used:
[1] = test system: Panel NCI-60 (60 carcinoma cell lines); test: Cytotoxicity against human NCI-60 cells assessed as reduction in cell viability at 10 uM incubated for […]; format: functional
In short: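 NCI DTP one-dose screen: single 10 μM dose, […], across the 60-line panel (some lines absent when unavailable). Cells kept in RPMI 1640 with 5% FBS and 2 mM L-glutamine, seeded at 5000–40,000 cells/well by doubling time. Percent growth given relative to drug-free untreated control and to cell number at time zero.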

[2] = Metabolic stability of the compound in human serum over 12 hrs by 31P-NMR analysis; format: ADME, cell-free
In short: (§1)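 Prodrug dissolved in DMSO and added to 80% human serum/plasma with 20% D2O, final 2 mM unless stated otherwise. Samples held at 37 °C between timepoints. Read by 31P NMR (CPD, 500 scans), with 1H–31P HSQC where applicable. Peaks integrated and normalised to the phosphate peak at 0 ppm.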

[3] = Metabolic stability of the compound in human serum measured over 366 hrs by 31P-NMR analysis; format: ADME, cell-free; in short: as §1
[4] = Metabolic stability of the compound in human serum measured over 16 hrs by 31P-NMR analysis; format: ADME, cell-free; in short: as §1
[5] = Metabolic stability of the compound in human serum measured over 9 hrs by 31P-NMR analysis; format: ADME, cell-free; in short: as §1
[6] = Cytotoxicity against human LN-319 cells expressing ENO1 assessed as cell growth inhibition incubated for 6 days by cystal violet staining based analysis; format: functional; conditions: LN-319, 144 h
[7] = Stability of compound in phosphate buffer at pH 7 incubated for 3 hrs; format: physicochemical; conditions: pH 7, 3 h
In short: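 Stability followed by 31P NMR in 5 mM phosphate-buffered D2O at pH 7.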

[8] = Stability of compound in human plasma incubated for 3 hrs by 31P-NMR analysis; format: ADME, cell-free; in short: as §1
[9] = Stability of compound in culture media incubated for 72 hrs by 31P-NMR analysis; format: physicochemical
In short: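 Prodrug (final 2 mM unless stated otherwise) in 80% DMEM with 20% D2O, kept at 37 °C between timepoints. Species followed by 31P NMR (CPD, 500 scans).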

[10] = Stability of compound in human serum incubated for 72 hrs by 31P-NMR analysis; format: ADME, cell-free; in short: as §1
[11] = Prodrug conversion in human plasma assessed as (1-hydroxy-2-oxopiperidin-3-yl) phosphonic acid formation measured after 3 hrs by 31P-NMR analysis; format: ADME, cell-free; in short: as §1

Structure (SMILES) | IC50 [6] | further results
CC(C)(C)C(=O)OCOP(=O)(OCOC(=O)C(C)(C)C)C1CCCN(O)C1=O (configuration not stated) |  | Activity [1]: 7.1%; Stability [2]: Unstable
CC(C)OC(=O)[C@H](C)NP(=O)(Oc1ccccc1)C1CCCN(O)C1=O (some centres not stated) |  | Stability [3]: Stable; Stability [4]: Stable; Stability [5]: Stable
CC(C)(C)C(=O)OCOP(N)(=O)C1CCCN(O)C1=O (configuration not stated) | 426 µM | 
N#CCOP(=O)(NCc1ccccc1)C1CCCN(O)C1=O (configuration not stated) | 0.775 µM | 
O=C1C(P(=O)(NCc2ccccc2)OCOC(=O)N2CCC(N3CCCCC3)CC2)CCCN1O (configuration not stated) | > 100 µM | 
N#CCOP(=O)(OC#N)C1CCCN(O)C1=O (configuration not stated) | > 100 µM | 
CCCCCCCCCCCCNP(=O)(O)C1CCCN(O)C1=O (configuration not stated) | > 100 µM | 
O=C1C(P(=O)(NCc2ccccc2)Oc2ccc(F)cc2)CCCN1O (configuration not stated) | > 100 µM | 
CNP(=O)(OCOC(=O)C(C)(C)C)C1CCCN(O)C1=O (configuration not stated) | 5.4 µM | 
O=C1C(P(=O)(O)O)CCCN1O (configuration not stated) | 3000 µM | 
CC(C)C(=O)ON1CCCC(P2(=O)OCc3ccccc3O2)C1=O (configuration not stated) |  | Stability [7]: Stable; Stability [8]: Unstable; Stability [9]: Stable; Stability [10]: Stable; Drug metabolism [11]: Metabolite_Detected
CC(C)OC(=O)[C@H](C)NP(=O)(N[C@@H](C)C(=O)OC(C)C)C1CCCN(O)C1=O (some centres not stated) | > 100 µM | 
CC(C)(C)C(=O)OCOP(=O)(NCc1cccc(F)c1)C1CCCN(O)C1=O (configuration not stated) | 2.38 µM | 
CCCCCCCCCCCCCCCCOCCCOP(=O)(O)C1CCCN(O)C1=O (configuration not stated) |  | Activity [1]: 14%
CN(C)P(=O)(OCOC(=O)C(C)(C)C)C1CCCN(O)C1=O (configuration not stated) | 12.9 µM | 
